The record followed here is ChEMBL document CHEMBL2429835.

One test relates to Mycobacterium avium. Description: Antimycobacterial activity against Mycobacterium avium ATCC 15769 at 100 ug/ml after 7 days by microplate Alamar blue assay. The test is classed as functional, organism-based. The method, boiled down: (§1)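 MABA in 7H12 (M. abscessus, M. bovis BCG) or 7H9 (others). Pre-dye incubation: M. abscessus 37 °C 3 days; BCG 37 °C 7 days; M. chelonae 30 °C 3 days; M. marinum 30 °C 5 days; M. avium and M. kansasii 37 °C 6 days. Then 20% Tween80 plus Alamar blue added: 4 h (abscessus), 6 days (chelonae), 1 day (others). Tested at 100 μg/mL.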

Another test concerns Enterococcus faecalis. Description: Antibacterial activity against Enterococcus faecalis ATCC 29212 at 100 ug/ml by broth microdilution method. The test is classed as functional, organism-based. The method, boiled down: (§2)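 Broth microdilution per NCCLS guidelines; growth read spectrophotometrically at 570 nm, except S. pneumoniae at 490 nm, which was tested with 2% HBL supplement. Compounds tested up to 100 μg/mL.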
A general note: Broth dilution looks for growth in wells or tubes with falling amounts of substance.

The subject of another test is Staphylococcus aureus. Kind of test: Antibacterial activity against Staphylococcus aureus ATCC 29213 at 100 ug/ml by broth microdilution method. The test is classed as functional, organism-based. The procedure, abridged: as §2
A further test concerns Candida albicans. Kind of test: Antifungal activity against Candida albicans ATCC 90028 at 100 ug/ml by broth microdilution method. The test is classed as functional, organism-based. The procedure, abridged: as §2
Test [1] can be described thus: Selectivity index, ratio of IC50 for african green monkey Vero cells to MIC90 for Mycobacterium tuberculosis H37Rv ATCC 27294 by microplate Alamar blue assay. The test is classed as functional. In general terms: Resazurin is reduced to fluorescent resorufin, in cell work by metabolically active cells.
In a further test the test system is Acinetobacter baumannii. Description: Antibacterial activity against Acinetobacter baumannii at 100 ug/ml by broth microdilution method. The test is classed as functional, organism-based.
Test [2] has as its system Mycolicibacterium smegmatis. Description: Antimycobacterial activity against Mycobacterium smegmatis MC2 155 at 100 ug/ml after 3 days by microplate Alamar blue assay. The test is classed as functional, organism-based. The following applies: str. MC2 155. The method, boiled down:
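MABA: 37 °C for 3 days, then Tween80 (20%) and Alamar blue added, 4 h further incubation; fluorescence read-out. Tested at 100 μg/mL.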

The next test relates to Escherichia coli. Kind of test: Antibacterial activity against Escherichia coli ATCC 25922 at 100 ug/ml by broth microdilution method. The test is classed as functional, organism-based. The method, boiled down: as §2
Test [3] concerns Mycobacterium kansasii. Kind of test: Antimycobacterial activity against Mycobacterium kansasii ATCC 12478 at 100 ug/ml after 7 days by microplate Alamar blue assay. The test is classed as functional. The procedure, abridged: as §1
Test [4] concerns Mycobacteroides abscessus. Kind of test: Antimycobacterial activity against Mycobacterium abscessus ATCC 19977 at 100 ug/ml after 7 days by microplate Alamar blue assay. The test is classed as functional.
A further test relates to Pseudomonas aeruginosa. Kind of test: Antibacterial activity against Pseudomonas aeruginosa ATCC 27853 at 100 ug/ml by broth microdilution method. The test is classed as functional, organism-based. The procedure, abridged: as §2
Test [5] concerns Mycobacterium marinum. Description: Antimycobacterial activity against Mycobacterium marinum ATCC 927 after 6 days by microplate Alamar blue assay. As to conditions: ATCC 927, 144 h. The test is classed as functional.
In test [6] the test system is Mycobacterium tuberculosis. Description: Antimycobacterial activity against Mycobacterium tuberculosis H37Rv ATCC 27294 by microplate Alamar blue assay. The test is classed as functional. The procedure, abridged: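 Strain (H37Rv or ATCC single-drug-resistant isolates) grown to late log phase in 7H9 with 0.2% glycerol, 0.05% Tween80, 10% OADC. Cells washed into PBS, passed through 8 μm filter, frozen; CFU titred on 7H11 agar. MABA MIC is the lowest concentration giving ≥90% growth inhibition versus untreated controls.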

The test system of test [7] is Mycobacterium tuberculosis. Description: Antimycobacterial activity against Mycobacterium tuberculosis H37Rv ATCC 27294 incubated for 10 days under low oxygen condition followed by normoxic environment for 28 hrs by low oxygen recovery assay. The test is classed as functional. The procedure, abridged:
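Luciferase (luxAB) reporter strain adapted to low oxygen in a fermenter. Exposed to samples for 10 days at 37 °C under hypoxia, then 28 h normoxic at 37 °C. Luminescence read; MIC is the lowest concentration cutting luminescence by ≥90% versus untreated cultures.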

The subject of another test is Mycobacteroides chelonae. Description: Antimycobacterial activity against Mycobacterium chelonae ATCC 35752 at 100 ug/ml after 9 days by microplate Alamar blue assay. The test is classed as functional, organism-based. The procedure, abridged:
as §1

Another test concerns Streptococcus pneumoniae. Kind of test: Antibacterial activity against Streptococcus pneumoniae at 100 ug/ml. The test is classed as functional, organism-based. The method, boiled down: as §2
For test [8], the system named is Mycobacterium marinum. Kind of test: Antimycobacterial activity against Mycobacterium marinum ATCC 927 at 100 ug/ml after 6 days by microplate Alamar blue assay. The test is classed as functional, organism-based. The method, boiled down: as §1
The test system of another test is Vero. Description: Cytotoxicity against african green monkey Vero cells after 72 hrs by MTS-PMS assay. The test is classed as cell-based. The following applies: Chlorocebus sabaeus. The method, boiled down: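 Vero cells in EMEM with 10% FBS at 37 °C, 5% CO2, diluted to 10^6 cells/mL. Exposed to 2-fold serial dilutions for 72 h at 37 °C.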
Test [9] deals with Mycobacterium kansasii. Kind of test: Antimycobacterial activity against Mycobacterium kansasii ATCC 12478 after 7 days by microplate Alamar blue assay. The test is classed as functional. The following applies: ATCC 12478, 168 h. The procedure, abridged:
as §1

Values after ≈ are worked out from the molar mass of the structure shown. Active and inactive are the calls of the source. No cut-off for these calls is given here.

Take `CCOC(=O)c1c(-c2ccccc2)c2cc(Cl)ccc2oc1=O`: the outcome (with Mycobacterium avium; with Enterococcus faecalis; in the test on Staphylococcus aureus; in the test on Candida albicans; in the test on Acinetobacter baumannii; in test [2]) was inactive. Besides, the outcome (with Escherichia coli; in the test with Mycobacterium kansasii [3]; in test [4]; in the test on Pseudomonas aeruginosa; with Mycobacteroides chelonae; with Streptococcus pneumoniae) was inactive. In addition, the “Selectivity Index” value in [1] stood at 0.82. Besides, the MIC90 in the test on Mycobacterium marinum [5] turned out to be 97.1 µg/mL (≈ 295 µM); in [6] it was 44.7 µg/mL (≈ 136 µM); in test [7], 37.1 µg/mL (≈ 113 µM).

Consider `O=c1cc(-c2ccccc2)c2cc(Cl)ccc2o1`, for which the result in the test on Mycobacterium avium, with Enterococcus faecalis, in the test with Mycobacterium marinum [8], in the test on Staphylococcus aureus, with Candida albicans and with Acinetobacter baumannii was inactive. Also, the outcome (in test [2]; with Escherichia coli; in the test with Mycobacterium kansasii [3]; in test [4]; with Pseudomonas aeruginosa; with Mycobacteroides chelonae) was inactive. In addition, in the test on Streptococcus pneumoniae, the result was inactive. Also, the IC50 in the test on Vero is above 100 µg/mL. Further, the MIC90 in test [6] is above 100 µg/mL.

Turning to `CN[C@@H]1[C@H](O[C@H]2[C@H](O[C@H]3[C@H](O)[C@@H](O)[C@H](N=C(N)N)[C@@H](O)[C@@H]3N=C(N)N)O[C@@H](C)[C@]2(O)C=O)O[C@@H](CO)[C@H](O)[C@H]1O` [STREPTOMYCIN], the “Selectivity Index” value in [1] is recorded as above 833. In addition, the IC50 in the test with Vero was above 100 µg/mL. The MIC90 in test [6] was found to be 0.12 µg/mL (≈ 0.206 µM); in test [7], 1.07 µg/mL (≈ 1.84 µM).

For `O=[N+]([O-])c1cn2c(n1)OC[C@@H](OCc1ccc(OC(F)(F)F)cc1)C2` [PRETOMANID], in test [1], the “Selectivity Index” value was above 5000. Moreover, the IC50 in the test on Vero is above 100 µg/mL. Also, the MIC90 in test [6] amounted to 0.02 µg/mL (≈ 0.0557 µM); in test [7], 0.25 µg/mL (≈ 0.696 µM).

Consider `N[C@@H]1CONC1=O` [CYCLOSERINE], for which, in test [1], the “Selectivity Index” value is reported as above 17. In the test on Vero, this compound registered an IC50 above 100 µg/mL. Also, in test [6], the MIC90 was 6.02 µg/mL (≈ 59 µM).

Turning to `CO[C@H]1/C=C/O[C@@]2(C)Oc3c(C)c(O)c4c(O)c(c(/C=N/N5CCN(C)CC5)c(O)c4c3C2=O)NC(=O)/C(C)=C\C=C\[C@H](C)[C@H](O)[C@@H](C)[C@@H](O)[C@@H](C)[C@H](OC(C)=O)[C@@H]1C` [RIFAMPIN], the IC50 in the test on Vero was above 100 µg/mL. Further, the MIC90 in [6] is 0.08 µg/mL (≈ 0.0972 µM); in test [7] it was below 0.05 µg/mL.

For `NC[C@H]1O[C@H](O[C@H]2[C@H](O)[C@@H](O[C@H]3O[C@H](CO)[C@@H](O)[C@H](N)[C@H]3O)[C@H](N)C[C@@H]2N)[C@H](O)[C@@H](O)[C@@H]1O` [KANAMYCIN], the “Selectivity Index” value in test [1] is above 154. For the same compound, the 50% inhibitory concentration (IC50) in the test on Vero is above 100 µg/mL. This compound came in with an MIC90 in test [6] of 0.65 µg/mL (≈ 1.34 µM).

For `NNC(=O)c1ccncc1` [ISONIAZID], the IC50 in the test with Vero was above 100 µg/mL. In test [6], the MIC90 came out at 0.03 µg/mL (≈ 0.219 µM).

Regarding `O=c1cc(-c2ccccc2)c2ccc(Cl)cc2o1`, the outcome in the test on Mycobacterium avium, in the test with Enterococcus faecalis, in the test with Mycobacterium marinum [8], in the test on Staphylococcus aureus, in the test with Candida albicans and with Acinetobacter baumannii was inactive. Also, the outcome (in test [2]; with Escherichia coli; in test [4]; in the test with Pseudomonas aeruginosa; with Mycobacteroides chelonae; with Streptococcus pneumoniae) was inactive. In test [1], the “Selectivity Index” value was determined as 1.27. For the same compound, the IC50 in the test with Vero worked out at 30.4 µg/mL (≈ 118 µM). For the same compound, the MIC90 worked out at 23.9 µg/mL (≈ 93.1 µM) in test [6], 21.9 µg/mL (≈ 85.3 µM) in test [7] and 49.3 µg/mL (≈ 192 µM) against Mycobacterium kansasii [9].

As to `CCOC(=O)c1c(-c2ccccc2)c2ccc(Cl)cc2oc1=O`, the result in the test on Mycobacterium avium, with Enterococcus faecalis, in the test with Mycobacterium marinum [8], with Staphylococcus aureus, with Candida albicans and with Acinetobacter baumannii was inactive. In addition, the result (in test [2]; in the test with Escherichia coli; with Mycobacterium kansasii [3]; in test [4]; in the test with Pseudomonas aeruginosa; in the test on Mycobacteroides chelonae) was inactive. The result in the test on Streptococcus pneumoniae was inactive. For the same compound, the “Selectivity Index” value in [1] amounted to 1.1. In addition, the IC50 with Vero is 39.4 µg/mL (≈ 120 µM). Further, the MIC90 worked out at 35.9 µg/mL (≈ 109 µM) in test [6] and 23.2 µg/mL (≈ 70.6 µM) in [7].

For orientation: MIC90 means the lowest concentration that inhibits either 90% of growth or 90% of the strains tested, depending on the study. One may read the IC50 as the concentration that inhibits the measured activity by half.
